Test results from the RNAGym collection of RNA variant scans (doi:10.1126/science.aae0568).
Fewer inactive variants are shown than the library holds.

B1: tRNA (parent)
chain: GUUCCGUUGGCGUAAUGGUAACGCGUCUCCCUCCUAAGGAGAAGACUGCGGGUUCGAGUCCCGUACGGAACG

Variants of: B1
Test: yeast fitness relative to wild type (ratio to wild type); higher = fitter; tRNA-Arg(CCU), competitive growth, 37 C, YPD
Summary of the method: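 Start and end populations of a pooled competition were compared by 100-nucleotide paired-end sequencing of gene amplicons. The Saccharomyces cerevisiae strains carried tRNA-Arg(CCU) gene variants at the native genomic locus, synthesised with a 3% per-site mutation rate at 69 sites, and competed in YPD at 37°C for 24 hours in six parallel replicates. Darwinian fitness relative to wild type was based on the change in genotype frequencies. Genotypes required ≥ 100 starting reads, and estimates < 0.5 were set to 0.5.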

Q: Which yeast fitness does the source give for G63C G67A here?
A: The yeast fitness was 0.692.

Q: For G63C G67C A70C, which yeast fitness is on record?
A: The yeast fitness was 0.778.

Q: Which yeast fitness does the source give for G63C U64C here?
A: The yeast fitness was 0.969.

Q: Which yeast fitness does the source give for G63U here?
A: The yeast fitness was 0.825.

Q: For G63U U64A, which yeast fitness is on record?
A: Its yeast fitness is 0.676.

Q: For U64A A65U A70U, which yeast fitness is on record?
A: The yeast fitness was 0.601.

Q: With U64A C66G as the variant, how does the yeast fitness read?
A: The yeast fitness was 0.7.

Q: With U64A C66U as the variant, how does the yeast fitness read?
A: The yeast fitness was 0.942.

Q: Which yeast fitness does the source give for U64A G68C here?
A: Its yeast fitness is 0.709.

Q: For U64A G68U, which yeast fitness is on record?
A: The yeast fitness was 0.728.

Q: Which yeast fitness does the source give for U64C A65C here?
A: Its yeast fitness is 0.891.

Q: For U64C A69C, which yeast fitness is on record?
A: Its yeast fitness is 0.983.

Q: For U64C A69U, which yeast fitness is on record?
A: Its yeast fitness is 1.07.

Q: With U64C A70G as the variant, how does the yeast fitness read?
A: The yeast fitness was 0.844.

Q: Which yeast fitness does the source give for U64C A70U here?
A: Its yeast fitness is 0.953.

Q: With U64C C66U as the variant, how does the yeast fitness read?
A: Its yeast fitness is 0.958.

Q: For U64C G68A, which yeast fitness is on record?
A: The yeast fitness was 0.979.

Q: Which yeast fitness does the source give for U64C G68C here?
A: Its yeast fitness is 0.978.

Q: Which yeast fitness does the source give for U64G A70U here?
A: The yeast fitness was 0.787.

Q: For A65C, which yeast fitness is on record?
A: The yeast fitness was 1.01.

Q: For A65C A69C A70G, which yeast fitness is on record?
A: The yeast fitness was 0.554.

Q: With A65C C66A as the variant, how does the yeast fitness read?
A: Its yeast fitness is 0.808.

Q: With A65C C66G as the variant, how does the yeast fitness read?
A: Its yeast fitness is 0.588.

Q: Which yeast fitness does the source give for A65C C66U here?
A: Its yeast fitness is 0.89.

Q: With A65C G67C as the variant, how does the yeast fitness read?
A: Its yeast fitness is 0.782.

Q: For A65C G68A, which yeast fitness is on record?
A: Its yeast fitness is 0.767.

Q: Which yeast fitness does the source give for A65G here?
A: Its yeast fitness is 0.999.

Q: For A65G A69U, which yeast fitness is on record?
A: The yeast fitness was 0.993.

Q: For A65G A70G, which yeast fitness is on record?
A: The yeast fitness was 0.865.

Q: For A65G A70U, which yeast fitness is on record?
A: The yeast fitness was 0.943.

Q: With A65G C66G G68A as the variant, how does the yeast fitness read?
A: The yeast fitness was 0.575.

Q: Which yeast fitness does the source give for A65G G68A here?
A: The yeast fitness was 0.924.

Q: Which yeast fitness does the source give for A65G G68U here?
A: The yeast fitness was 0.809.

Q: For A65U, which yeast fitness is on record?
A: The yeast fitness was 0.993.

Q: For A65U A70U, which yeast fitness is on record?
A: Its yeast fitness is 1.11.

Q: With A65U C66A as the variant, how does the yeast fitness read?
A: The yeast fitness was 0.751.

Q: For A65U C66G G68C, which yeast fitness is on record?
A: The yeast fitness was ≤ 0.5.

Q: Which yeast fitness does the source give for A65U G68A here?
A: Its yeast fitness is 0.729.

Q: For C66A, which yeast fitness is on record?
A: The yeast fitness was 0.766.

Q: With C66A A69C as the variant, how does the yeast fitness read?
A: Its yeast fitness is 0.665.

Q: With C66A A70G as the variant, how does the yeast fitness read?
A: The yeast fitness was 0.764.

Q: Which yeast fitness does the source give for C66G here?
A: The yeast fitness was 0.902.

Q: With C66U as the variant, how does the yeast fitness read?
A: Its yeast fitness is 0.968.

Q: Which yeast fitness does the source give for C66U A69G here?
A: Its yeast fitness is 0.801.

Q: Which yeast fitness does the source give for C66U A70C here?
A: Its yeast fitness is 0.895.

Q: For C66U G67A, which yeast fitness is on record?
A: The yeast fitness was 0.841.

Q: Which yeast fitness does the source give for C66U G68C here?
A: Its yeast fitness is 0.779.

Q: With G67A A69C as the variant, how does the yeast fitness read?
A: The yeast fitness was 0.877.

Q: Which yeast fitness does the source give for G67A A69U here?
A: Its yeast fitness is 0.733.

Q: For G67A A70G, which yeast fitness is on record?
A: The yeast fitness was 0.917.

Q: With G67A A70U as the variant, how does the yeast fitness read?
A: The yeast fitness was 0.938.

Q: Which yeast fitness does the source give for G67C A69C here?
A: Its yeast fitness is 0.651.

Q: Which yeast fitness does the source give for G67C A69G here?
A: The yeast fitness was 0.977.

Q: With G67C G68A as the variant, how does the yeast fitness read?
A: Its yeast fitness is 0.874.

Q: With G67U A69G as the variant, how does the yeast fitness read?
A: The yeast fitness was 1.05.

Q: With G67U A70G as the variant, how does the yeast fitness read?
A: Its yeast fitness is 0.822.

Q: Which yeast fitness does the source give for G68A A69C here?
A: The yeast fitness was 0.766.

Q: Which yeast fitness does the source give for G68A A70G here?
A: The yeast fitness was 0.885.

Q: With G68C A70G as the variant, how does the yeast fitness read?
A: The yeast fitness was 0.897.

Q: For G68C A70U, which yeast fitness is on record?
A: The yeast fitness was 0.899.

Q: With A69C as the variant, how does the yeast fitness read?
A: The yeast fitness was 1.03.

Q: Which yeast fitness does the source give for A69G here?
A: Its yeast fitness is 0.982.

Q: For A69G A70C, which yeast fitness is on record?
A: Its yeast fitness is 0.896.

Q: Which yeast fitness does the source give for A69G A70G here?
A: Its yeast fitness is 1.02.

Q: With A69U as the variant, how does the yeast fitness read?
A: Its yeast fitness is 1.04.

Q: With A69U A70G as the variant, how does the yeast fitness read?
A: Its yeast fitness is 0.871.

Q: For A69U A70U, which yeast fitness is on record?
A: Its yeast fitness is 1.03.
